Series [1] relates to Plasmodium falciparum. As to the kind of experiment: Antiplasmodial activity against chloroquine-sensitive Plasmodium falciparum 3D7 assessed as inhibition of parasite growth after 72 hrs by DAPI staining-based confocal microscopic analysis. It is filed as functional, organism-based. The following applies: 3D7, 72 h. An outline of the steps:
(§1)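 Sorbitol-synchronized asexual P. falciparum in human O+ erythrocytes (RPMI, Hepes, hypoxanthine, 5% human serum, AlbuMAX II), ring stage at 2% parasitemia, 0.3% hematocrit. Three-step log dilutions from 40 μM top, 0.4% DMSO final. 72 h at 37 °C, 5% CO2. Saponin/Triton X/EDTA/DAPI stain overnight, confocal imaging counts parasites.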

Series [2] concerns Plasmodium falciparum. As to the kind of experiment: Antiplasmodial activity against chloroquine-resistant Plasmodium falciparum Dd2 assessed as inhibition of parasite growth after 72 hrs by DAPI staining-based confocal microscopic analysis. The class given is functional, organism-based. The conditions noted are these: Dd2, 72 h. An outline of the steps:
as §1

A short description of series [3]: Cytotoxicity against HEK293 cells assessed as cell viability at 40 uM after 72 hrs by resazurin-based plate reader analysis. The conditions noted are these: human, read-out: Activity. The gist of the method:
(§2)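 HEK293 cells grown in DMEM with 10% FCS, seeded at 2000 cells/well and left overnight to adhere at 37 °C, 5% CO2. Compounds were tested at a final 40 μM in 0.4% DMSO. After 72 h exposure, 44 μM resazurin in serum-free DMEM was added for 4−6 h and fluorescence read at 530/595 nm. Growth was normalised to 5 μM puromycin and 0.4% DMSO controls, with IC50 from variable-slope nonlinear regression.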

For series [4], the system named is MDA-MB-231. As to the kind of experiment: Cytotoxicity against human MDA-MB-231 cells assessed as cell viability after 72 hrs by Alamar Blue assay. The class given is functional, cell-based. The following applies: MDA-MB-231, 72 h. An outline of the steps:
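MDA-MB-231 cells in DMEM with 10% FBS, 2 mM L-glutamine, penicillin and streptomycin were seeded at 10 000 cells/well and grown 24 h. Medium was replaced with drug or vehicle (0.1% or 1.0% DMSO) for 72 h. Viability was read by Alamar Blue absorbance at 570 nm (600 nm reference) as % of vehicle control, from six replicates in at least six independent experiments.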
A general note: Resazurin is reduced to fluorescent resorufin, in cell work by metabolically active cells.

The subject of series [5] is Plasmodium falciparum. In words: Antiplasmodial activity against chloroquine-sensitive Plasmodium falciparum 3D7 assessed as inhibition of parasite growth at 100 uM after 72 hrs by DAPI staining-based confocal microscopic analysis. The following applies: 3D7, 72 h. The class given is functional.
In series [6] the test system is Plasmodium falciparum. As to the kind of experiment: Antiplasmodial activity against chloroquine-resistant Plasmodium falciparum Dd2 assessed as inhibition of parasite growth at 100 uM after 72 hrs by DAPI staining-based confocal microscopic analysis. The class given is functional. The following applies: Dd2, 72 h.
The subject of series [7] is HEK293. In words: Cytotoxicity against HEK293 cells assessed as cell viability after 72 hrs by resazurin-based plate reader analysis. The conditions noted are these: Homo sapiens, HEK293, 72 h. The gist of the method:
as §2

Series [8] in a line: Cytotoxicity against HEK293 cells assessed as cell viability at 20 uM after 72 hrs by resazurin-based plate reader analysis. The conditions noted are these: human, read-out: Activity.
Series [9] deals with Plasmodium falciparum. As to the kind of experiment: Antiplasmodial activity against chloroquine-resistant Plasmodium falciparum Dd2 assessed as inhibition of parasite growth at 40 uM after 72 hrs by DAPI staining-based confocal microscopic analysis. The class given is functional. The following applies: Dd2, 72 h. An outline of the steps:
as §1

SMILES strings stand for the structures.

As a reminder, the IC50 is the concentration that gives 50% inhibition. Turning to `CC(C)=CCC/C(C)=C/COc1ccc(/C=C/C(=O)c2ccc(O)cc2O)cc1`, the IC50 in [1] was 3.67 µM; in series [2] it was 6.97 µM.
Turning to `CCN(CC)CCCC(C)Nc1ccnc2cc(Cl)ccc12` (configuration not stated) [CHLOROQUINE], in series [3], the viability at 72 h, 40 µM is 51%.
As a reminder, the inhibition is the relative decrease from the control value, in per cent. As for `O=C1c2ccc3c(c2O[C@@H]2COc4cc5c(cc4[C@@]12O)OCO5)OCO3`, the IC50 in [4] was 87.3 µM. In addition, the inhibition at 100 µM in series [5] came to 99%; in series [6], 90%.
Consider `O[C@@H]1c2ccc3c(c2O[C@@H]2COc4cc5c(cc4[C@@]12O)OCO5)OCO3`, for which the IC50 in series [4] is above 279 µM.
Consider `COc1ccc(C[C@H](N)C(=O)N[C@H]2[C@@H](O)[C@H](n3cnc4c(N(C)C)ncnc43)O[C@@H]2CO)cc1` [PUROMYCIN], for which the figures for the IC50 in series [7], in series [1] and in [2] were 0.361 µM, 0.0227 µM and 0.0452 µM, respectively.
As to `C[C@H]1[C@@H](O)O[C@@H]2O[C@@]3(C)CC[C@H]4[C@H](C)CC[C@@H]1[C@@]24OO3` [ARTENIMOL], in series [3], the viability at 72 h, 40 µM came to 54%. In addition, in series [8], the viability at 72 h, 20 µM came out at 50%. Further, the IC50 in [1] came to 0.0001 µM; in [2] it was 0.000146 µM.
`COc1ccc2nc3cc(Cl)ccc3c(Nc3cc(CN4CCCC4)c(O)c(CN4CCCC4)c3)c2n1` [PYRONARIDINE]: the IC50 in series [1] stood at 0.0036 µM; in [2], 0.00751 µM.
Turning to `C[C@H]1[C@H](OC(=O)CCC(=O)O)O[C@@H]2O[C@@]3(C)CC[C@H]4[C@H](C)CC[C@@H]1[C@@]24OO3` [ARTESUNATE], the viability at 72 h, 20 µM in [8] is 73%. The values for the 50% inhibitory concentration (IC50) in [1] and in [2] were 0.0005 µM and 0.000443 µM, respectively.
Regarding `CC(C)=CCC/C(C)=C/COc1ccc(/C=C/CO)cc1`, the half-inhibitory concentration (IC50) in [4] stood at 207 µM.
`CC1(C)C=Cc2c(ccc3c2O[C@@H]2COc4cc5c(cc4[C@@]2(O)C3=O)OCO5)O1`: the half-inhibitory concentration (IC50) in series [4] was 101 µM. Further, the inhibition at 100 µM amounted to 28% in [5] and 29% in series [6].
As to `COc1cc2c(cc1-c1coc3c4c(ccc3c1=O)OC(C)(C)C=C4)OCO2`, the values for the inhibition at 100 µM in [5] and in series [6] were 94% and 81%, respectively.
For `COc1cc2c(cc1OC)[C@]1(O)C(=O)c3ccc4c(c3O[C@@H]1CO2)C=CC(C)(C)O4` [TEPHROSIN], the IC50 in [1] is 13.3 µM; in series [2], 12.1 µM.
As for `CCc1nc(N)nc(N)c1-c1ccc(Cl)cc1` [PYRIMETHAMINE], the viability at 72 h, 40 µM in series [3] turned out to be 75%. The inhibition at 40 µM in [9] came out at 62%.
With `COc1ccc2c(c1CC=C(C)C)O[C@@H]1COc3cc4c(cc3[C@@]1(O)C2=O)OCO4`, in series [4], the IC50 came to 25.7 µM.
Consider `CC1(C)C=Cc2c(ccc3c2O[C@@H]2COc4cc5c(cc4[C@]2(O)C3=O)OCO5)O1`, for which the IC50 in series [4] is 61.7 µM.
Take `CC(C)=CCC/C(C)=C/COc1ccc(C(=O)/C=C/c2ccc(O)cc2)c(O)c1`: the IC50 in [4] was determined as 126 µM.

These data come from ChEMBL document CHEMBL3758154, “Rotenoids, Flavonoids, and Chalcones from the Root Bark of Millettia usaramensis” (J Nat Prod, 2015).
